One series relates to 2H11 endothelial cells. The series can be described thus: Cytotoxicity assay. The settings on record: Mus musculus, Endothelial cell, 72 h, read-out: IC50 on cell viability. It counts as cell-based, murine. A digest of the protocol:
(§1)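 Cells maintained on uncoated flasks in RPMI 1640 with 10% FBS and 1% penicillin/streptomycin; mycoplasma-checked. Seeded at 3,000 cells/well, allowed ≥3 h adherence (37 °C, 5% CO2), then treated 72 h with graded test compound concentrations. CCK-8 or MTT colorimetric viability, expressed against vehicle-treated cultures. Triplicate wells, at least three independent runs. Apparent IC50 (concentration giving 50% viability) read from mean dose-response curves.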

The next series concerns Fibroblasts. The series can be described thus: Cytotoxicity assay. It counts as cell-based. The settings on record: Fibroblast, 72 h, read-out: IC50 on cell viability. A digest of the protocol: (§2)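 Cells grown in 0.2% gelatin-coated flasks in RPMI 1640 with 20% human serum, 2 mM glutamine, penicillin/streptomycin. Seeded at 3,000 cells/well and allowed to adhere ≥3 h (37 °C, 5% CO2), then exposed to a range of test compound concentrations for 72 h. Viability measured by CCK-8 or MTT, relative to vehicle-only cultures. Triplicate wells, ≥3 independent experiments. Apparent IC50 (concentration giving 50% viability) taken from mean dose-response curves.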

In a further series the test system is FSAII fibrosarcoma cells. The series can be described thus: Cytotoxicity assay. It counts as cell-based, murine. The settings on record: Mus musculus, 72 h, read-out: IC50 on cell viability. In outline:
as §1

Series [1] deals with SCK mammary carcinoma cells. The series can be described thus: Cytotoxicity assay. It counts as cell-based, murine. The settings on record: Mus musculus, 72 h, read-out: IC50 on cell viability. In outline: as §1
Series [2] has as its system MA148 ovarian carcinoma cells. The series can be described thus: Cytotoxicity assay. It counts as cell-based. The conditions noted are these: Homo sapiens, Ovarian carcinoma cell, 72 h, read-out: IC50 on cell viability. In outline: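 3,000 cells/well, left to adhere at least 3 h at 37 °C in 5% CO2, then exposed to various test compound concentrations for 72 h. Viability read colorimetrically (CCK-8 or MTT) as percentage of vehicle-only cultures. Each experiment in triplicate, repeated ≥3 times. Apparent IC50 (concentration for 50% viability) derived from averaged dose-response curves.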

The test system of a further series is B16F10 melanoma cells. The series can be described thus: Cytotoxicity assay. The conditions noted are these: Mus musculus, B16-F10, 72 h, read-out: IC50 on cell viability. It counts as cell-based, murine. In outline: as §1
Another series in a line: General toxicity. It counts as in vivo. The settings on record: 10 mg/kg IP BID, comparison study (Fig. 4b).
In another series the test system is HUVEC. The series can be described thus: Cytotoxicity assay. It counts as cell-based. The settings on record: Homo sapiens, 72 h, read-out: IC50 on cell viability. A digest of the protocol:
as §2

The subject of series [3] is A549 lung carcinoma cells. The series can be described thus: Cytotoxicity assay. The settings on record: Homo sapiens, A549, 72 h, read-out: IC50 on cell viability. It counts as cell-based. In outline:
as §1

As usually defined, the IC50 is the concentration that inhibits the measured activity by half.

As for `CN(C)CCNC(=O)COc1c2cccc1Cc1cccc(c1OCC(=O)NCCN(C)C)Cc1cccc(c1OCC(=O)NCCN(C)C)Cc1cccc(c1OCC(=O)NCCN(C)C)C2` [PTX008], the half-maximal inhibitory concentration (IC50) with 2H11 endothelial cells was greater than 100 µM; in the series with Fibroblasts it was 35 µM; in the series with FSAII fibrosarcoma cells it was greater than 20 µM; in series [1], 100 µM; in series [2], 0.5 µM; in the series on B16F10 melanoma cells it was 80 µM. Besides, the IC50 in the series with HUVEC was 3 µM; in series [3] it was 2 µM. The “body weights of mice during treatment” value in the series “General toxicity” was “remained constant”.

For the origin of these results see PMC4242102 (Investigational new drugs, 2013).
